Tests used:
[1] = target: Chymotrypsinogen A (Bos taurus, UniProt P00766); test: Activity against serine protease bovine pancreatic Alpha-Chymotrypsinogen (BPC)
Summary of the method: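 Colorimetric assay with bovine pancreatic α-chymotrypsin ([…], as printed) and 100 μM Succ-AAPF-pNA. Inhibitor at 300–0.06 μM, preincubated with enzyme 1 h at 30 °C. Substrate then added and hydrolysis run to ~30% conversion, read as pNA absorbance.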

[2] = target: T1, Neutrophil elastase (Homo sapiens, UniProt P08246); test: Binding affinity for human leukocyte elastase(HLE) serine protease
T1 sequence (P08246 whole entry): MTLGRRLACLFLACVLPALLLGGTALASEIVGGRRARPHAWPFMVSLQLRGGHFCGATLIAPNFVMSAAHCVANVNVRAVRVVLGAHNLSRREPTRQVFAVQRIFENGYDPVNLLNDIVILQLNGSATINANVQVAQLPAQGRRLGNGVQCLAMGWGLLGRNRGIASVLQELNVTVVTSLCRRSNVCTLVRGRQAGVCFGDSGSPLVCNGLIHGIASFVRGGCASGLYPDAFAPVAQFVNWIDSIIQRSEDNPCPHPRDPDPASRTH
Summary of the method: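 Human leukocyte elastase at 8 nM with 133 μM Succ-AAV-pNA. Inhibitor at 300–0.06 μM, preincubated with enzyme 1 h at 30 °C. Substrate hydrolysis run to ~30% conversion and read by absorbance.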

[3] = target: Cathepsin B (Homo sapiens, UniProt P07858); test: Activity against serine protease human liver Cathepsin B (cat-B )
Summary of the method: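 Human liver cathepsin B, 5 nM, with the stock enzyme activated in 20 mM TCEP before use. Inhibitor at 300–0.06 μM, preincubated 1 h at 30 °C. Then 30 μM Z-FR-pNA added, hydrolysis to ~30% conversion, pNA absorbance read.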

Compound	IC50 [1] [µM]	IC50 [2] [µM]	IC50 [3] [µM]
CN(C)C(=O)C[C@H](NC(=O)[C@@H](NC(=O)CC(C)(C)C)C(C)(C)C)C(=O)N[C@H]1CN(OCc2ccccc2)C1=O	> 75	> 300	> 300
CC(NC(=O)[C@H](CC(=O)N(C)C)NC(=O)[C@@H](NC(=O)CC(C)(C)C)C(C)(C)C)C(=O)c1nc2ccccc2o1 (stereo partly specified)	> 300	183	> 300
CC(NC(=O)[C@H](CC(=O)N(C)C)NC(=O)[C@@H](NC(=O)CC(C)(C)C)C(C)(C)C)C(=O)c1nc2ncccc2o1 (stereo partly specified)	> 300	> 300	59
Cc1cccc2oc(C(=O)C(C)NC(=O)[C@H](CC(=O)N(C)C)NC(=O)[C@@H](NC(=O)CC(C)(C)C)C(C)(C)C)nc12 (stereo partly specified)	> 300	> 300	> 300
CC(NC(=O)[C@H](CC(=O)N(C)C)NC(=O)[C@@H](NC(=O)CC(C)(C)C)C(C)(C)C)C(=O)c1nc2ccccc2s1 (stereo partly specified)	> 300	> 300	19
Cc1ccc2oc(C(=O)C(C)NC(=O)[C@H](CC(=O)N(C)C)NC(=O)[C@@H](NC(=O)CC(C)(C)C)C(C)(C)C)nc2c1 (stereo partly specified)	> 300	> 300	> 300
Cc1cccc2nc(C(=O)C(C)NC(=O)[C@H](CC(=O)N(C)C)NC(=O)[C@@H](NC(=O)CC(C)(C)C)C(C)(C)C)oc12 (stereo partly specified)	> 300	> 300	> 300
CC(NC(=O)[C@H](CC(=O)N(C)C)NC(=O)[C@@H](NC(=O)CC(C)(C)C)C(C)(C)C)C(=O)C(F)(F)C(F)(F)F (stereo partly specified)	14	> 300	> 300
C[C@H](NC(=O)[C@H](CC(=O)N(C)C)NC(=O)[C@@H](NC(=O)CC(C)(C)C)C(C)(C)C)C(=O)C(F)(F)F	> 300	> 300	> 300
C[C@H](NC(=O)[C@H](CC(=O)N(C)C)NC(=O)[C@@H](NC(=O)CC(C)(C)C)C(C)(C)C)C(=O)C(F)(F)C(=O)NCc1ccccc1	> 300	> 300	> 300
CC(NC(=O)[C@H](CC(=O)N(C)C)NC(=O)[C@@H](NC(=O)CC(C)(C)C)C(C)(C)C)C(=O)C(=O)NCc1ccccc1 (stereo partly specified)	> 300	> 300	> 300
Cc1ccc2nc(C(=O)C(C)NC(=O)[C@H](CC(=O)N(C)C)NC(=O)[C@@H](NC(=O)CC(C)(C)C)C(C)(C)C)oc2c1 (stereo partly specified)	> 300	> 300	225
